hiPSC survival: enhancers of single-cell hiPSC survival, primary screen, ATPlite luminescence; 100% = ROCK inhibitor wells, 0% = DMSO; survival enhancement, % at 20 µM; 360,000 compounds, 0.044% hits; AID 602274, 2012; in the data active = survival enhancement above about 18%;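 also: cells exposed to compounds for 16 hours before the ATP read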
CHOP inhibitor: inhibitors of CHOP promoter induction, primary screen, cell-based, unfolded protein response, luciferase reporter; CHO-K1 CHOP-promoter luciferase, tunicamycin-induced, 15-18 h; inhibition, % at 10 µM; 220,000 compounds, 3.8% hits; AID 2732, 2010;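 active = compounds that reduced the stress-induced luciferase reporter signal by more than about 70% of percent inhibition, limit read from the data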;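 also: 0% = tunicamycin plus vehicle and 100% = wells without tunicamycin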
UPR XBP1 act: activators of adaptive XBP1 UPR arm, primary screen, cell-based, CHO-XBP1 luciferase reporter, luminescence, uHTS | AID 463104, 2010 | 330,000 compounds, 0.33% hits | activation, % at 20 µM | IRE1-XBP1 UPR activation; percent of tunicamycin response, DMSO as zero;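 active = versus positive control, 20 µM dose yields 30% or more activation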;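 also: 100% = tunicamycin at 10 µg/mL and 0% = DMSO only wells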
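Material – CHO cell line with stable XBP1 luciferase reporter · Buffer or medium – F12 plus 10% FBS · Compound – single point, 20 µM final compound, 1% DMSO · Schedule – 16-18 h cell attachment at 37 °C, then 6 h compound exposure · Signal – Steady-Glo luminescence read · Benchmarks – high control tunicamycin 10 µg/mL final, low control DMSO vehicle only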
Cardio protect: cardioprotection against H2O2-induced cell death, primary screen, uHTS, H9c2 cells, ATPLite luminescence. H9c2 cardiomyocytes, H2O2 injury protection, 2 h. 360,000 compounds, 0.63% hits. protection from H2O2 cell death, % at 20 µM. AID 588492, 2011;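 active = compounds giving at least 50% protection of heart cells from peroxide-induced death in the single-dose screen, raw or plate-pattern-corrected value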;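 also: 0% = DMSO wells with peroxide and 100% = DMSO wells without peroxide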
UPR CHOP act: activators of apoptotic CHOP UPR arm, primary screen, cell-based, CHO-CHOP luciferase reporter, luminescence, uHTS; UPR activation; percent of tunicamycin response over DMSO baseline; activation, % at 10 µM; 330,000 compounds, 0.34% hits; AID 449763, 2010;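 active = at 10 µM dose, activation of 40% or more, normalized to positive control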;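 also: 100% = tunicamycin at 10 µg/mL and 0% = DMSO alone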
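assay system = CHO CHOP reporter cells | amount = 500 CHO-CHOP cells per well | buffer or medium = F12 with 10% FBS | incubation = 16-18 h cell attachment, then 6 h compound exposure, 37 °C | detection = luminescence read with Steady-Glo | read-out = percent activation relative to tunicamycin control | controls = tunicamycin high control, DMSO low control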
* = called active by the depositor; · = not tested or not shown. This excerpt belongs to a sample that is enriched for hits.

SMILES | hiPSC survival | CHOP inhibitor | UPR XBP1 act | Cardio protect | UPR CHOP act
CN(CC(=O)NCC1CCCO1)S(=O)(=O)c1ccc2ccccc2c1 (stereo not given) | -1 | · | · | -3 | ·
CCc1c(C#N)c(SCCC(=O)Nc2cccc(OC)c2)nc2c1C(=O)CC(C)(C)C2 | 8 | 64 | -2 | 8 | -2
O=C(Nc1cc2c(oc1=O)CCCC2=O)c1ccccc1 | 0 | 76* | 3 | 1 | 0
NC(=O)CC(NC(=O)Cc1cccc2ccccc12)c1ccc(N2CCN(c3ccccc3)CC2)c([N+](=O)[O-])c1 (stereo not given) | 0 | 87* | -3 | 6 | 4
CCC/C=C/c1ccc(CN2C(C(C)C)C(=O)N(Cc3cn(CC4CCCCC4)nn3)CCS2(=O)=O)cc1 (stereo not given) | -1 | · | · | -14 | ·
CCOC(=O)C1CCN(CC(O)COc2ccc(C(C)(C)CC)cc2)CC1 (stereo not given) | 1 | 93* | 4 | -14 | 1
C=CCc1c(C)nc2c(OC)cccc2c1Cl | 0 | 1 | 4 | -4 | 1
O=C(NCC1CC1)c1cc(-c2ccccc2)nn1CC1CC(c2cccnc2)=NO1 (stereo not given) | -2 | · | 0 | -1 | -1
Oc1ccc(-c2nc3c4c(ncn3n2)-c2ccccc2CC42CCCC2)cc1 | 3 | 106* | 23 | -32 | 3
Cn1c(-c2cccc(F)c2)nc2c1c(=O)[nH]c(=O)n2Cc1ccccc1 | 0 | · | 2 | 0 | -2
COC(=O)C1=C(N)Oc2cc(C)n(CC3CCCO3)c(=O)c2C1c1ccc(Cl)c(Cl)c1 (stereo not given) | 1 | 85* | 0 | -5 | 0
C[C@@H]1CN([C@@H](C)CO)C(=O)CCCn2nncc2CO[C@H]1CN(C)Cc1ccc2c(c1)OCCO2 | 1 | · | · | 8 | ·
Cc1ccc(OC(C)C(=O)N2CCc3ccccc32)c([N+](=O)[O-])n1 (stereo not given) | 4 | · | · | 5 | ·
CCCCCCCCCCS(=O)(=O)N/N=C/c1ccccc1OC | 2 | 82* | -1 | -12 | 2
Cc1ccc(CNC(=O)CSc2nc(N3CCCCC3)nc(N3CCCCC3)n2)cc1 | -2 | 71* | -4 | -14 | 1
CCCNC(=O)c1c(N)n(-c2cc(OC)cc(OC)c2)c2nc3ccccc3nc12 | 0 | 11 | 1 | 31 | 3
COc1ccc(C(=O)c2[nH]c(N)c(C(=O)NCCc3c[nH]c4ccccc34)c2-c2ccc(Cl)c(F)c2)cc1 | -1 | · | · | · | ·
CCCc1cc(-c2nc(N)ncc2-c2csc(C)n2)c(O)cc1OC | 4 | 47 | 1 | -1 | 0
COc1ccc(-c2oc3ccccc3c(=O)c2OC(C)=O)cc1 | 3 | 26 | 5 | 46 | 3
O=C(Nc1ncnc2c1ncn2[C@@H]1O[C@H](/C=C/C(=O)N2CCN(c3ccc(F)cc3)CC2)[C@@H](O)[C@H]1O)c1ccccc1 | -1 | · | · | -3 | ·
Cc1csc(N=Nc2ccc(N(C)C)cc2)[n+]1[O-] | -2 | · | · | -11 | ·
COc1cc(C(=O)N/N=C/c2ccc(OC(=O)c3ccccc3Cl)c(OC)c2)ccc1O | 2 | · | 3 | 66* | 3
COc1ccc(C(=O)N2CCN(c3ccc([N+](=O)[O-])c(NCCc4ccc(OC)c(OC)c4)c3)CC2)cc1 | -3 | 81* | 2 | -9 | 5
COc1ccc(C(=O)OCC2CC(c3ccccc3)N(C)O2)cc1 (stereo not given) | -1 | 80* | -1 | 1 | -1
COc1ccc([C@@H]2C[C@H]3CN(c4ccccc4)C(=O)[C@]34CCCN24)c(OC)c1OC | 0 | 19 | -3 | 5 | 0
SMILES | hiPSC survival | CHOP inhibitor | UPR XBP1 act | Cardio protect | UPR CHOP act
[N-]=[N+]=NC(c1ccccc1)C(NC(=O)c1cc(C(F)(F)F)cc(C(F)(F)F)c1)c1ccccc1 (stereo not given) | -1 | · | · | · | ·
O=C(COc1cccc(Oc2ccccc2)c1)Nc1ccc(SC(F)F)cc1 | -1 | 66 | -3 | -13 | 1
O=c1[nH]c(=S)[nH]cc1Oc1ccc(Cl)cc1 | 6 | · | · | 1 | ·
Nc1cccc2c1C(=O)N(C(=O)/C=C/c1cccc(Br)c1)C2=O | -1 | -3 | · | 7 | ·
COc1cc(-c2nnc(COC(=O)c3cc(C)nc4ccc(C)cc34)o2)cc(OC)c1OC | -1 | 20 | 0 | 71* | -3
C[C@@H]1CN([C@@H](C)CO)C(=O)c2cc(NC(=O)Nc3ccccc3)ccc2O[C@H]1CN(C)C(=O)Nc1cccc2ccccc12 | 0 | · | -2 | 90* | 2
CC(=O)Nc1cccc(Nc2cnccn2)c1 | 2 | · | · | 1 | ·
O=C(CCCN1C(=O)/C(=C/c2cccc(Br)c2)SC1=S)Nc1ccccn1 | -4 | 5 | -1 | -10 | -1
COc1cc(/C=C2/C(=O)NN(c3ccc(Cl)cc3)C2=O)cc(Br)c1O | 0 | · | 0 | 4 | 5
O=C(c1cccc(Cl)c1)c1nn(-c2ccccc2)c(=O)cc1C(F)(F)F | 11 | 85* | 4 | -15 | 2
Cc1cccc2sc(N(CCN(C)C)C(=O)c3cc(Cl)sc3Cl)nc12 | -1 | 72* | 2 | -4 | 2
Cc1oc2c(O)c(O)ccc2c(=O)c1-c1ccc(Cl)cc1 | 1 | · | -1 | 72* | 2
Cc1nn(Cc2ccc(Cl)c(Cl)c2)c(C)c1NC(=O)c1cc(-c2ccc3c(c2)OCO3)on1 | -1 | 67 | 13 | -17 | 0
Cc1c(C)n(CC(O)CNc2ccccc2)c2ccccc12 (stereo not given) | 0 | 90* | -4 | -2 | 0
COc1cccc(CN2CCC2(C)C(=O)Nc2ccc3c(c2)CCN3C(C)=O)c1F (stereo not given) | -2 | · | · | 16 | ·
CCCN1C(=O)/C(=C/c2ccc3c(c2)OCO3)NC1=S | 2 | -38 | · | 1 | ·
CCOCCCn1c(C)nc2c(c1=O)c1nc3ccccc3nc1n2CCC1=CCCCC1 | -1 | 95* | 5 | -11 | 0
CCCOc1cc(C)c(S(=O)(=O)n2ccc(C)n2)cc1C | 0 | 93* | -5 | -18 | 2
CN(C)C(=O)CSc1nc2ccccc2c(=O)[nH]1 | -2 | 27 | 2 | 81* | -4
CCOc1cc(/C=N/O)ccc1OCc1ccc([N+](=O)[O-])cc1 | -1 | 5 | 4 | 0 | 5
C[C@@H]1CN([C@@H](C)CO)C(=O)CCCn2nncc2CO[C@H]1CN(C)Cc1cccc(C(F)(F)F)c1 | 11 | · | · | 2 | ·
NC(=O)c1nn(-c2ccccc2)nc1NC(=O)Cn1nnc(-c2ccccc2)n1 | 0 | 72* | 0 | -4 | 3
CN(C)CCN(C(=O)c1ccc2ccccc2c1)c1nc2cc3c(cc2s1)OCO3 | 19* | · | · | 8 | ·
